The subject of data set [1] is Plasma. Nature of the data set: Cmax in healthy human plasma assessed as metabolite BAY 78-1788 Cmax at 80 mg, po administered as four 20 mg immediate release tablets daily for 3 days during 10 hrs overnight fasting state measured after 3 day. It is filed as ADME, organism-based. Set-up: dose 80 mg, route oral. The note with it: in vivo, 72 h. The gist of the method:
(§1)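 Healthy Caucasian males took tablets once daily for 3 days with 240 ml water after a 10-h fast. Heparinised blood was drawn predose and at 0.25–14 h after the first and last doses. Plasma parent drug and metabolites M1–M3 were measured by LC/MS-MS (MRM, deuterated internal standard). Noncompartmental analysis gave Cmax observed, t1/2 = 0.693/kel and MRT = AUMC/AUC. Values are geometric means.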

The test system of data set [2] is Plasma. Briefly: AUC in healthy human plasma assessed as metabolite BAY 78-1788 AUC at 80 mg, po administered as four 20 mg immediate release tablets daily for 3 days during 10 hrs overnight fasting state measured after 1 day. In kind it is ADME, organism-based. Set-up: dose 80 mg, time < 10 hr, route oral. Particulars: in vivo. In outline: (§2)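 Healthy Caucasian male volunteers took 40 mg (two 20-mg IR tablets) or 80 mg (four tablets) orally once daily for 3 days, with 240 ml water after a 10-h fast. Plasma was sampled predose to 14 h after the first and last doses. M1/M2/M3 were quantified by LC/MS-MS MRM against a D4-labelled internal standard. Cmax was read from observed data and AUC by log-linear trapezoidal rule, noncompartmental, geometric means.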

The test system of data set [3] is Plasma. Briefly: AUC in healthy human plasma assessed as metabolite BAY 78-1788 AUC at 80 mg, po administered as four 20 mg immediate release tablets daily for 3 days during 10 hrs overnight fasting state measured after 3 day. It is filed as ADME, organism-based. The arrangement: dose 80 mg, time < 10 hr, route oral. The note with it: in vivo. In outline: as §2

Data set [4] concerns Plasma. Nature of the data set: Tmax in healthy human plasma assessed as metabolite BAY 78-1788 Tmax at 80 mg, po administered as four 20 mg immediate release tablets daily for 3 days during 10 hrs overnight fasting state measured after 1 day. In kind it is ADME, organism-based. Particulars: in vivo, 24 h. The gist of the method: (§3)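 Healthy Caucasian men (8 active, 4 placebo per dose) dosed with tablets daily for 3 days after 10-h fast. Lithium-heparin plasma sampled predose and 0.25–14 h after day-1 and day-3 doses, stored frozen. Parent and M1–M3 quantified by LC/MS-MS in positive-ion MRM. Tmax taken directly from observed individual data.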

In data set [5] the test system is Plasma. Nature of the data set: Tmax in healthy human plasma assessed as metabolite BAY 78-1788 Tmax at 80 mg, po administered as four 20 mg immediate release tablets daily for 3 days during 10 hrs overnight fasting state measured after 3 day. In kind it is ADME, organism-based. Particulars: in vivo, 72 h. In outline: as §3
The subject of data set [6] is Plasma. Nature of the data set: Half life in healthy human plasma assessed as metabolite BAY 78-1788 Half life at 80 mg, po administered as four 20 mg immediate release tablets daily for 3 days during 10 hrs overnight fasting state measured after 1 day. In kind it is ADME, organism-based. The note with it: in vivo, 24 h. In outline:
as §1

The test system of data set [7] is Plasma. Nature of the data set: Half life in healthy human plasma assessed as metabolite BAY 78-1788 Half life at 80 mg, po administered as four 20 mg immediate release tablets daily for 3 days during 10 hrs overnight fasting state measured after 3 day. It is filed as ADME, organism-based. The note with it: in vivo, 72 h. The gist of the method:
as §1

Data set [8] relates to Plasma. Nature of the data set: Cmax in healthy human plasma assessed as metabolite BAY 78-1788 Cmax at 80 mg, po administered as single ascending doses during 10 hrs overnight fasting state. In kind it is ADME, organism-based. Set-up: dose 80 mg, route oral. The note with it: in vivo. In outline:
(§4)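 Healthy Caucasian male volunteers, single oral dose with 240 ml water after a 10-h overnight fast. Heparinised venous blood was drawn predose and at 0.25–14 h. Plasma was stored frozen. Parent drug and metabolites M1–M3 were measured by LC/MS-MS (MRM, deuterated internal standard). Noncompartmental analysis gave Cmax observed, t1/2 = 0.693/kel (terminal regression) and MRT = AUMC/AUC. Values are geometric means.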

The subject of data set [9] is Plasma. Briefly: AUC (0 to infinity) in healthy human plasma assessed as metabolite BAY 78-1788 AUC (0 to infinity) at 80 mg, po administered as single ascending doses during 10 hrs overnight fasting state. In kind it is ADME, organism-based. The arrangement: dose 80 mg, time infinity, route oral. Particulars: in vivo. In outline: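 Healthy Caucasian male volunteers, single oral dose of 80 mg as four 20-mg immediate-release tablets, taken with 240 ml water after a 10-h overnight fast. Lithium-heparin venous blood was drawn predose and at 0.25–14 h, and plasma was stored frozen. Metabolites M1/M2/M3 were measured by LC/MS-MS (positive-ion MRM, deuterated internal standard). Noncompartmental analysis, AUC by log-linear trapezoidal rule extrapolated to infinity (Clast/kel), geometric means.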

Data set [10] relates to Plasma. Briefly: Half-life in healthy human plasma assessed as metabolite BAY 78-1788 half-life at 80 mg, po administered as single ascending doses during 10 hrs overnight fasting state. It is filed as ADME, organism-based. Particulars: in vivo. The gist of the method:
as §4

Data set [11] has as its system Plasma. Nature of the data set: Ratio of AUC (0 to infinity) for metabolite BAY 78-1788 to AUC (0 to infinity) for compound in healthy human plasma at 40 mg, po administered as single dose for 3 days measured after 1 day. In kind it is ADME, organism-based. Particulars: in vivo, 24 h. The gist of the method:
(§5)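 Healthy Caucasian men (8 active, 4 placebo per dose) dosed with tablets daily for 3 days after 10-h fast. Plasma sampled 0.25–14 h after first and last doses. Parent and metabolites M1–M3 measured by LC/MS-MS (200 µl plasma). Metabolic ratio is metabolite AUC0-∞ divided by parent AUC0-∞ (log-linear trapezoidal, extrapolated by last concentration/kel). First vs third dose compared by paired t test.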

Data set [12] deals with Plasma. Briefly: Ratio of AUC (0 to infinity) for metabolite BAY 78-1788 to AUC (0 to infinity) for compound in healthy human plasma at 40 mg, po administered as single dose for 3 days measured after 3 days. In kind it is ADME, organism-based. Particulars: in vivo, 72 h. The gist of the method:
as §5

The subject of data set [13] is Plasma. Nature of the data set: Ratio of AUC (0 to infinity) for metabolite BAY 78-1788 to AUC (0 to infinity) for compound in healthy human plasma at 80 mg, po administered as single dose for 3 days measured after 1 day. It is filed as ADME, organism-based. Particulars: in vivo, 24 h. In outline: as §5
Data set [14] deals with Plasma. Briefly: Ratio of AUC (0 to infinity) for metabolite BAY 78-1788 to AUC (0 to infinity) for compound in healthy human plasma at 80 mg, po administered as single dose for 3 days measured after 3 days. In kind it is ADME, organism-based. The note with it: in vivo, 72 h. The gist of the method: as §5
Data set [15] concerns Plasmodium falciparum. Nature of the data set: Antimalarial activity against Plasmodium falciparum K1 in human plasma assessed as inhibition of hypoxanthine uptake by intraerythrocytic malaria parasites by hypoxanthine incorporation assay. In kind it is functional, organism-based. The gist of the method: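 K1 or TM90-C2A parasites were sorbitol-synchronized and cultured in RPMI 1640. Drug was diluted in drug-free human serum (0.04–40 ng/ml) or subject plasma was diluted twofold (8–8,192). Parasites were added at 2% hematocrit, 1% parasitemia (>95% rings), and [3H]hypoxanthine uptake was measured over 48 h. IC50 or ID50 came from concentration or dilution-response curves. Equivalent concentration = ID50 × IC50.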

The test system of data set [16] is Plasma. Nature of the data set: Cmax in healthy human plasma assessed as metabolite BAY 78-1788 Cmax at 40 mg, po administered as two 20 mg immediate release tablets daily for 3 days during 10 hrs overnight fasting state measured after 1 day. It is filed as ADME, organism-based. The arrangement: dose 40 mg, route oral. The note with it: in vivo, 24 h. In outline: as §2

For data set [17], the system named is Plasma. Briefly: Cmax in healthy human plasma assessed as metabolite BAY 78-1788 Cmax at 40 mg, po administered as two 20 mg immediate release tablets daily for 3 days during 10 hrs overnight fasting state measured after 3 day. In kind it is ADME, organism-based. The arrangement: dose 40 mg, route oral. Particulars: in vivo, 72 h. In outline: as §1
In data set [18] the test system is Plasma. Nature of the data set: AUC in healthy human plasma assessed as metabolite BAY 78-1788 AUC at 40 mg, po administered as two 20 mg immediate release tablets daily for 3 days during 10 hrs overnight fasting state measured after 1 day. In kind it is ADME, organism-based. The arrangement: dose 40 mg, time < 10 hr, route oral. The note with it: in vivo. The gist of the method:
as §2

For data set [19], the system named is Plasma. Nature of the data set: AUC in healthy human plasma assessed as metabolite BAY 78-1788 AUC at 40 mg, po administered as two 20 mg immediate release tablets daily for 3 days during 10 hrs overnight fasting state measured after 3 day. In kind it is ADME, organism-based. Set-up: dose 40 mg, time < 10 hr, route oral. Particulars: in vivo. The gist of the method:
as §2

The test system of data set [20] is Plasma. Nature of the data set: Tmax in healthy human plasma assessed as metabolite BAY 78-1788 Tmax at 40 mg, po administered as two 20 mg immediate release tablets daily for 3 days during 10 hrs overnight fasting state measured after 1 day. In kind it is ADME, organism-based. Particulars: in vivo, 24 h. In outline:
as §3

The subject of data set [21] is Plasma. Briefly: Tmax in healthy human plasma assessed as metabolite BAY 78-1788 Tmax at 40 mg, po administered as two 20 mg immediate release tablets daily for 3 days during 10 hrs overnight fasting state measured after 3 day. It is filed as ADME, organism-based. The note with it: in vivo, 72 h. The gist of the method: as §3
In data set [22] the test system is Plasma. Briefly: Half life in healthy human plasma assessed as metabolite BAY 78-1788 Half life at 40 mg, po administered as two 20 mg immediate release tablets daily for 3 days during 10 hrs overnight fasting state measured after 1 day. In kind it is ADME, organism-based. Particulars: in vivo. The gist of the method:
as §1

The test system of data set [23] is Plasma. Briefly: Half life in healthy human plasma assessed as metabolite BAY 78-1788 Half life at 40 mg, po administered as two 20 mg immediate release tablets daily for 3 days during 10 hrs overnight fasting state measured after 3 day. It is filed as ADME, organism-based. Particulars: in vivo, 72 h. The gist of the method:
as §1

In data set [24] the test system is Plasma. Briefly: Cmax in healthy human plasma assessed as metabolite BAY 78-1788 Cmax at 80 mg, po administered as four 20 mg immediate release tablets daily for 3 days during 10 hrs overnight fasting state measured after 1 day. It is filed as ADME, organism-based. Set-up: dose 80 mg, route oral. The note with it: in vivo, 24 h. In outline:
as §1

Values after ≈ are worked out from the molar mass of the structure shown.

Take `C[C@H]1[C@H](N2CCS(=O)(=O)CC2)O[C@@H]2O[C@]3(C)C[C@H](O)[C@H]4[C@H](C)CC[C@@H]1[C@@]24OO3`: the Cmax (commonly the peak of the concentration-time curve) in [1] was determined as 0.0665 µg/mL; in [8], 0.1089 µg/mL; in data set [16], 0.0406 µg/mL; in data set [17], 0.0364 µg/mL; in data set [24] it was 0.0872 µg/mL. For the same molecule, the AUC (in general, concentration integrated over time) in data set [2] is 0.3024 µg·h/mL; in data set [3], 0.263 µg·h/mL; in data set [9], 0.3799 µg·h/mL; in [18], 0.1173 µg·h/mL; in data set [19] it was 0.1151 µg·h/mL. The Tmax (commonly the time from dosing to the highest level) in [4] is 2 h; in [5], 2.5 h; in [20], 1.75 h; in data set [21], 2 h. In addition, the t1/2 worked out at 1.59 h in [6]; 1.44 h in data set [7]; 1.36 h in data set [10]; 1.31 h in data set [22]; 1.28 h in data set [23]. Further, the Ratio in data set [11] turned out to be 0.71; in data set [12], 0.65; in data set [13] it was 0.91; in data set [14], 0.82. Moreover, the IC50 (in general, the midpoint of a concentration-inhibition curve) in data set [15] stood at 0.0257 mg/L (≈ 0.0616 µM).
